Several values for one entry are separate records, joined by “and”; a condition that tells them apart may be missing. Equal values may be shown once. Read-outs that look alike come from different tables or passages of the source.
Experiments:
Safety evaluation = assay type: in vivo, healthy adults; details: for Participants with any TEAEs: 60 mg
Method in brief: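 3-period crossover; single 60 mg test compound, fasted ≥10 h pre and 4 h post, as granules in 20 mL water via 16 French NG tube or oral syringe, or intact capsule with 240 mL water; ≥5-day washout. TEAE: onset/worsening from first dose to 30 days after last; MedDRA 15.0; phone follow-up 5–10 days post final dose; all dosed subjects.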

[1] = dual delayed-release formulation; cited from earlier work
[2] = human, plasma, 60 mg

Tmax ([2]; oral): ~5 h
Tmax ([2]; po): ~5.5 h
Compound: Cc1c(OCC(F)(F)F)ccnc1C[S@@+]([O-])c1nc2ccccc2[nH]1 [Dexlansoprazole, dexlansoprazole]
Tolerability (Safety evaluation; 60 mg capsule, single doses, all administration routes): well tolerated
Participants with any TEAEs (Safety evaluation; oral intact capsule, N=52): 12 (23.1%) n (%) and 12 (23.1) n (%)
Participants with any TEAEs (Safety evaluation; oral syringe administration, N=60): 10 (16.7%) n (%) and 10 (16.7) n (%)
Time of first release of dexlansoprazole after dosing [1]: 1 to 2 h
Time of second release of dexlansoprazole after dosing [1]: 4 to 5 h

Source: paper PMC6177519 (Clinical and Experimental Gastroenterology, 2018)
